KCNQ1 pot: potentiators or activators of KCNQ1 channel, primary screen, cell-based, thallium flux, high-throughput. Potassium voltage-gated channel subfamily KQT member 1 (Homo sapiens), P51787. CHO-K1 KCNQ1, thallium flux FluxOR fluorescence; stronger effect = higher value. B-score at 10 µM. 310,000 tested, 0.35% active. AID 2648, 2010;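 active = fluorescence ratio B-score, a plate-corrected score, at least three library SD, with initial intensity B-score within 5 SD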
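Assay system: CHO-K1 cells stably expressing KCNQ1; Medium: assay buffer with matched DMSO; Also added: K+/Tl+ depolarizing stimulus; Dosing: single dose; Timing: dye 90 min, compound 20 min, room temperature; Measured by: kinetic FluxOR thallium fluorescence, 10-s 1-Hz baseline, 110-s post-stimulus read; Read-out: peak-minus-minimum fluorescence over initial fluorescence, negative-control normalized, B-scored.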
KCNQ1 inh: inhibitors of human KCNQ1 channel, primary screen, cell-based, thallium flux, high-throughput | B-score at 10 µM | CHO-K1 KCNQ1, FluxOR thallium flux fluorescence; stronger effect = higher value | 310,000 tested, 1.3% active | Potassium voltage-gated channel subfamily KQT member 1 (Homo sapiens), P51787;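 active = compounds whose thallium flux B-score, printed positive for inhibition, exceeds three library SD while starting fluorescence stays within three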;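 note: channel opened by potassium depolarization with thallium stimulus after 20 min compound exposure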
KCNK9 block: KCNK9 potassium channel inhibitors, primary screen, HEK293 cells, thallium flux. FluxOR thallium flux fluorescence; stronger effect = lower value. Potassium channel subfamily K member 9 (Homo sapiens), Q9NPC2. 310,000 tested, 1.2% active. B-score at 10 µM;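 active = ratio B-score over 3 SD below the library mean, with starting fluorescence within 5 SD of its mean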;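 note: negative B-score means less thallium flux so channel inhibition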
KCNK3 block: human KCNK3 channel inhibitors, primary screen, CHO cells, FluxOR thallium flux, B-score; FluxOR fluorescence; stronger effect = lower value; 340,000 tested, 0.84% active; B-score at 10 µM; Potassium channel subfamily K member 3 (Homo sapiens), O14649;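 active = B-score under library mean minus 4 SD, starting fluorescence ratio at most library mean plus 5 SD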;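 note: more negative B-score means stronger inhibition of thallium flux through KCNK3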
hERG rescue: hERG rescue from dofetilide block, primary screen, cell-based, CHO-hERG, FluxOR thallium flux, dofetilide IC70; Voltage-gated inwardly rectifying potassium channel KCNH2 (Homo sapiens), Q12809; dofetilide IC70 present; activation (rescue from dofetilide block), less the hit threshold, % at 10 µM; 310,000 tested, 0.51% active; AID 1511, 2009;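 active = activation above the mean of controls blocked by dofetilide plus 5 SD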;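 note: thallium influx through hERG after potassium depolarization seen as dye fluorescence rise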
Kir21 block: inhibitors of mouse Kir2.1 inward-rectifier potassium channel; Inward rectifier potassium channel 2 (Mus musculus), P35561; HEK293-Kir2.1, FluxOR thallium flux fluorescence; stronger effect = lower value; B-score at 10 µM; 310,000 tested, 0.85% active; AID 1672, 2009;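 active = fluorescence ratio B-score at or below minus 3 SD of library scores, with starting-brightness B-score within 2 SD, cut at about -4.2 in these data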;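 note: channel flux triggered by added potassium and thallium sulfate stimulus; B-score of peak minus minimum fluorescence over baseline after thallium stimulus; more negative B-score means stronger Kir2.1 block with less thallium influx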
Target sequence (P35561 whole entry, looked up): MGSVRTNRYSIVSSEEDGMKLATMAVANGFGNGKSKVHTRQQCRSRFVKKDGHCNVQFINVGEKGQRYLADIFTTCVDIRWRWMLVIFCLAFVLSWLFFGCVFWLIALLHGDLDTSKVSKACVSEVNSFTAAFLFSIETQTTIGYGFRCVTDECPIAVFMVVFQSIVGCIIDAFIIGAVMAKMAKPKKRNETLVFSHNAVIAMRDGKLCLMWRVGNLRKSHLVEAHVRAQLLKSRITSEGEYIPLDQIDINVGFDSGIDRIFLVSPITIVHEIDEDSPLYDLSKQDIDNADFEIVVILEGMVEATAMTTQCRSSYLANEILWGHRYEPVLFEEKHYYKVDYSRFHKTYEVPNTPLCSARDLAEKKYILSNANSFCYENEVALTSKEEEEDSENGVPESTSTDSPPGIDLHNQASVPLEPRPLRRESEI
KCNK9 inh conf: KCNK9 potassium channel inhibitors, confirmation, HEK293 cells, thallium flux, duplicate; shares compounds with KCNK9 block; FluxOR thallium flux fluorescence; inhibition, % at 10 µM; 4,900 tested, 43% active;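 active = thallium signal inhibited by more than 5 SD of the compound-free buffer control wells, on both duplicate plates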;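 note: 0% = assay buffer control wells without compound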
Kir2-1 spec: mouse Kir2.1 channel inhibition, confirmation, selectivity assay for KCNK9 modulator project, cell-based, HEK293, thallium flux | Kir2.1 cells, FluxOR thallium flux fluorescence | inhibition, % at 10 µM | shares compounds with KCNK9 block | 4,900 tested, 4% active;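 active = thallium signal drop more than 5 SD beyond the mean of the no-compound control wells, seen in both duplicate plates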;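 note: signal is fluorescence rise after thallium addition divided by baseline fluorescence; plate controls were assay buffer only for no effect and full block by chlorpromazine control for full effect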
HEK293 Tl ctr: thallium flux in non-induced HEK293 cells, confirmation, counter-screen for KCNK9 inhibitor project, cell-based, second counter screen, non-induced KCNK9-HEK293. shares compounds with KCNK9 block. FluxOR thallium flux. inhibition, % at 10 µM. 4,900 tested, 40% active. AID 492997, 2010;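 active = thallium signal drop beyond 5 SD of the untreated control mean, on both duplicate plates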;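 note: plate controls were buffer only IC0 wells for no effect and SID17386958 at its maximal inhibitory level for full effect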
KCNK3 inh conf: retest of human KCNK3 channel inhibitors, confirmation, CHO cells, FluxOR thallium flux, triplicate. shares compounds with KCNK3 block. FluxOR fluorescence; 0% buffer, 100% carvedilol maximal block. ratio percent of control, % at 10 µM. 2,400 tested, 99% active;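 active = ratio percent of control, averaged over triplicates, above buffer control mean plus 5 SD, cut at about 64% in these data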;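 note: ratio is the fluorescence rise from min to max over baseline after thallium stimulus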
KCNK3 uninduced: thallium flux inhibition in non-induced cells, primary screen, counter-screen for KCNK3 inhibitor project, cell-based, non-induced KCNK3 line, FluxOR thallium, triplicate. thallium flux ratio (lower = more inhibition) at 10 µM. non-induced KCNK3 parental cells; stronger effect = lower value. 2,400 tested, 40% active. shares compounds with KCNK3 block. AID 651747, 2012;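 active = thallium flux ratio, averaged over three wells, more than 5 SD below the buffer control mean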;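 note: host cells are CHO cells without KCNK3 induction; ratio is peak minus trough fluorescence over baseline then normalized to buffer controls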
* hit, by the source's call; i = inactive; x = not tested or not shown. Hits are enriched below; roughly 3.7% of the tested compounds scored in any of these assays.

SMILES	KCNQ1 pot	KCNQ1 inh	KCNK9 block	KCNK3 block	hERG rescue	Kir21 block	KCNK9 inh conf	Kir2-1 spec	HEK293 Tl ctr	KCNK3 inh conf	KCNK3 uninduced
Cc1sc(NC(=O)CSC2=NCCS2)nc1-c1ccccc1	i	i	i	i	-7	2.1	x	x	x	x	x
O=C(N1CCCC1)C12CCC3CC(CC(C3)C1)C2	i	i	i	i	-9	0.09	x	x	x	x	x
Cc1ccccc1Sc1c(C#N)c(-c2ccccc2)nn1C	i	i	-8.6*	-12*	-11	-1.6	42%*	i	50%*	123*	0.13*
O=C(Nc1ccc(O)c(-c2nc3ccccc3o2)c1)C1(c2ccccc2)CCCC1	i	i	-12*	-9.6*	-14	-1	40%*	i	i	100*	i
CC(C)OC(=O)CSc1nc(Cc2ccccc2)nc2ccccc12	i	i	-15*	-11*	-24	-0.52	58%*	36%*	38%*	97*	i
Clc1ccc(/C=N/NC(=Nc2ccccc2)c2ccccn2)c(Cl)c1	i	i	i	i	-8	-0.61	i	i	i	x	x
CCc1ccc(-c2cc(C)no2)cc1S(=O)(=O)N1CCOc2ccc(C)cc21	i	i	-8.9*	-11*	-8	0.43	48%*	i	33%*	125*	0.16*
Cc1nc(=O)c(-c2ccccc2)c(C)n1-c1ccccc1	i	i	i	i	0	0.85	x	x	x	x	x
CCc1cc2c(CN(C)Cc3ccccc3F)cc(=O)oc2cc1O	i	i	-8.5*	-15*	-20	-5.9*	42%*	i	i	114*	0.16*
CCC1CCCCN1S(=O)(=O)c1ccc(NC(=O)c2cccs2)cc1 (stereo unspecified)	i	i	-8.3*	-11*	-14	1.6	52%*	i	28%*	107*	i
Cc1cccc(-c2ocnc2C(=O)Nc2ccccc2NC(=O)c2ccccn2)c1	i	i	-11*	-9.7*	-9	0.69	36%*	i	29%*	109*	0.16*
C/C(=N\Nc1cc(C(F)(F)F)ccc1Cl)c1ccccc1O	i	i	i	i	-12	0.49	i	i	i	x	x
CC1(C)CC1C(=O)Nc1ccc([N+](=O)[O-])cc1Br (stereo unspecified)	i	i	i	i	-7	-1.6	x	x	x	x	x
Cc1ccc(CN2CCCN(Cc3c(F)cccc3Cl)S2(=O)=O)cc1	i	i	-14*	-10*	-5	-0.13	60%*	i	43%*	113*	i
COc1cc2c(c3oc(-c4ccccc4)cc(=O)c13)C=CC(C)(C)O2	i	i	-9.4*	-8.8*	-10	0.07	44%*	i	i	122*	0.14*
CC(=O)c1ccc(NC(=S)Nc2cccc3ccccc23)cc1	i	i	i	i	-5	0.4	x	x	x	x	x
O=Cc1c(OCc2ccccc2)ccc2ccccc12	i	i	-17*	-11*	-9	0	64%*	i	50%*	113*	0.15*
COCCNC(=S)N/N=C(\C)c1cccc(OC)c1	i	i	i	i	-6	-1.6	x	x	x	x	x
Cc1ccc(S(=O)(=O)Oc2ccccc2/C=N/Nc2ccc(C(=O)O)cc2)cc1	i	i	i	i	-4	1.2	x	x	x	x	x
CN(C)S(=O)(=O)N1CCCC(C(=O)c2ccc(-c3ccccc3)c(F)c2)C1 (stereo unspecified)	i	i	-8.4*	-11*	-59	0.16	30%*	i	45%*	119*	i
CCOC(=O)CSc1nc2ccccc2c(=O)n1CC	i	i	i	i	-1	2.3	x	x	x	x	x
COc1nc(N2CCCCCC2)nc(N2CCCCCC2)n1	i	i	-11*	i	-12	-0.94	i	i	54%*	99*	i
CC(C)C(NC(=O)c1ccc(C(C)(C)C)cc1)C(=O)NCc1ccccn1 (stereo unspecified)	x	x	x	i	x	x	x	x	x	x	x
FC(F)(F)c1ccccc1CN1CCCC(N2CCN(c3ccccc3)CC2)C1 (stereo unspecified)	i	i	i	i	-4	-0.11	i	i	i	x	x
COc1ccc(NC(=O)c2oc3ccccc3c2NC(=O)c2ccc3c(c2)OCO3)cc1	i	i	-11*	-9*	-20	-0.34	58%*	i	i	88*	i
CCOC(=O)c1ccc(NC(=O)COc2ccccc2CNCCc2ccccc2)cc1	i	11*	-8.1*	-12*	-25	-3.7	30%*	i	i	104*	i
CC(C(=O)N1c2ccccc2CCc2ccccc21)n1nnc(-c2ccc(N(C)C)cc2)n1 (stereo unspecified)	i	i	i	i	-2	2.1	x	x	x	x	x
C/C(=N\NC(=S)NCc1ccccc1)c1ccc(C(C)(C)C)cc1	i	i	i	i	-10	0.46	i	i	i	x	x
